The record followed here is ChEMBL document CHEMBL3045051 (Med Chem Res, 2011).

The test system of experiment [1] is Radical scavenging activity. The experiment in a line: Antioxidant activity assessed as DPPH radical scavenging activity at 5 X 10^-5 M after 20 min. It counts as functional. The method, boiled down:
(§1)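 Test compound was mixed with DPPH (0.05 and 0.1 mM) in ethanol. Absorbance at 517 nm was read after 20 and 60 min and compared with the NDGA standard, with ethanol as control. Each experiment was run at least in triplicate, and the SD of absorbance was <10% of the mean.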

Experiment [2] concerns the target T1, Seed linoleate 13S-lipoxygenase-1 (Glycine max) (UniProt P08170).
T1 sequence (whole entry): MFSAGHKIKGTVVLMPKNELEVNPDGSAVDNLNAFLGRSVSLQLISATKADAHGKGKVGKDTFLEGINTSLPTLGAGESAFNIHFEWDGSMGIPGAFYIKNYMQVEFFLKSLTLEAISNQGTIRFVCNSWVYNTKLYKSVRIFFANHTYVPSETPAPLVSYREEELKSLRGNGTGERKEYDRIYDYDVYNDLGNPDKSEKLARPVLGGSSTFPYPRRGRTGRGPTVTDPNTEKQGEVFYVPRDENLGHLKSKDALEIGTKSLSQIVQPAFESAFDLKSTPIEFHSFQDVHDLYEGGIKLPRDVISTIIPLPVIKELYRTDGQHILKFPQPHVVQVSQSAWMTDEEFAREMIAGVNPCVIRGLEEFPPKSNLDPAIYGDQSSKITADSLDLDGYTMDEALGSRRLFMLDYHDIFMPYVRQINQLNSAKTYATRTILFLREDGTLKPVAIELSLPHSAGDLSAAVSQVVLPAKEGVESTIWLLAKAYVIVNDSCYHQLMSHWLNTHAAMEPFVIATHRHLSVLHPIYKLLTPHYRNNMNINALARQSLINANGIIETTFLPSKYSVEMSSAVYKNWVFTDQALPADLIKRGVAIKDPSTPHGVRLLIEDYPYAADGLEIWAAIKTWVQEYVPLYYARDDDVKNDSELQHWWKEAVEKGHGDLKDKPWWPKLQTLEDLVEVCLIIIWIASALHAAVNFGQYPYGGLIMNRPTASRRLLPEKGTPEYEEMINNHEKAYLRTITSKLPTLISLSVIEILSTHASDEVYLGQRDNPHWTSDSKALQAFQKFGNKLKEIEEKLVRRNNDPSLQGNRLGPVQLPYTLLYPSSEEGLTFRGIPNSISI
Briefly: Inhibition of Glycine max (soybean) lipoxygenase using sodium linoleate as substrate at 1 X 10^-4.

Experiment [3] relates to Vaccinia virus. The experiment in a line: Antiviral activity against Vaccinia virus infected human HEL cells assessed as inhibition of virus-induced cytopathicity. It counts as functional, organism-based. The conditions noted are these: Orthopoxvirus vaccinia.
Experiment [4] deals with Radical scavenging activity. Briefly: Antioxidant activity assessed as DPPH radical scavenging activity at 1 X 10^-4 M after 20 min. The class given is functional. The gist of the method:
as §1

The nature of experiment [5]: Antioxidant activity assessed as inhibition of AAPH-induced lipid peroxidation at 1 X 10^-4 M. The class given is functional.
Experiment [6] deals with Coxsackievirus B4. The experiment in a line: Antiviral activity against Human coxsackievirus B4 infected human HeLa cells assessed as inhibition of virus-induced cytopathicity. It counts as functional, organism-based. The gist of the method: (§2)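 Confluent monolayers (feline kidney Crandell, Vero, HEL or HeLa, as named for each virus) were infected with 100 CCID50 of virus and allowed to adsorb for 1 h. Unbound virus was then removed, and cultures were incubated with test compound in serial dilutions (200, 40, 8 … µM). Cytopathicity was scored once untreated infected controls reached complete cytopathic effect.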

Experiment [7] deals with T2, Seed linoleate 13S-lipoxygenase-1 (Glycine max, UniProt P08170).
T2 sequence (P08170 whole entry): T1 sequence (whole entry)
Briefly: Inhibition of Glycine max (soybean) lipoxygenase using sodium linoleate as substrate.

Experiment [8] relates to Sindbis virus. Briefly: Antiviral activity against Sindbis virus infected Hela cells assessed as inhibition of virus-induced cytopathicity. The class given is functional, organism-based.
Experiment [9] in a line: Antioxidant activity assessed as inhibition of AAPH-induced lipid peroxidation at 1 X 10^-5 M. The class given is functional.
Experiment [10] deals with Mammalian orthoreovirus 1. Briefly: Antiviral activity against Mammalian orthoreovirus 1 infected VERO cells assessed as inhibition of virus-induced cytopathicity. The class given is functional, organism-based. The method, boiled down:
as §2

Experiment [11] has as its system Vesicular stomatitis virus. The experiment in a line: Antiviral activity against Vesicular stomatitis virus infected HEL cells assessed as inhibition of virus-induced cytopathicity. It counts as functional, organism-based.
Experiment [12] concerns Punta Toro virus. The experiment in a line: Antiviral activity against Punta Toro virus infected Hela cells assessed as inhibition of virus-induced cytopathicity. It counts as functional, organism-based.
The test system of experiment [13] is Feline coronavirus. The experiment in a line: Antiviral activity against Feline coronavirus infected feline kidney crandell cells assessed as inhibition of virus-induced cytopathicity. It counts as functional, organism-based. The gist of the method:
as §2

The subject of experiment [14] is Human alphaherpesvirus 1. The experiment in a line: Antiviral activity against […] 1 KOS infected in human HEL cells assessed as inhibition of virus-induced cytopathicity. It counts as functional, organism-based. The gist of the method:
as §2

Experiment [15] relates to Influenza A virus. Briefly: Antiviral activity against Unidentified Influenza A virus (H1N2) infected MDCK cells assessed as inhibition of virus-induced cytopathicity. It counts as functional, organism-based.
Experiment [16] has as its system Coxsackievirus B4. Briefly: Antiviral activity against Human coxsackievirus B4 infected VERO cells assessed as inhibition of virus-induced cytopathicity. The class given is functional, organism-based. The gist of the method: as §2
The test system of experiment [17] is Radical scavenging activity. The experiment in a line: Antioxidant activity assessed as DPPH radical scavenging activity at 1 X 10^-4 M after 60 min. The class given is functional. The method, boiled down:
as §1

For experiment [18], the system named is Vesicular stomatitis virus. Briefly: Antiviral activity against Vesicular stomatitis virus infected Hela cells assessed as inhibition of virus-induced cytopathicity. The class given is functional, organism-based.
Experiment [19] deals with Human respirovirus 3. The experiment in a line: Antiviral activity against Human parainfluenza virus 3 infected Vero cells assessed as inhibition of virus-induced cytopathicity. The class given is functional, organism-based. The method, boiled down:
as §2

For experiment [20], the system named is Human alphaherpesvirus 2. Briefly: Antiviral activity against Human herpesvirus 2 strain G infected human HEL cells assessed as inhibition of virus-induced cytopathicity. The class given is functional, organism-based. The method, boiled down:
as §2

Experiment [21] has as its system Radical scavenging activity. Briefly: Antioxidant activity assessed as DPPH radical scavenging activity at 5 X 10^-5 M after 60 min. It counts as functional. The gist of the method: as §1
The subject of experiment [22] is Respiratory syncytial virus. The experiment in a line: Antiviral activity against Respiratory syncytial virus infected human HeLa cells assessed as inhibition of virus-induced cytopathicity. The class given is functional, organism-based. The gist of the method: as §2

Calls of active or inactive are those of the source. No cut-off for these calls is given here.

As for `CC(C(=O)NCc1ccccc1)c1cccc(C(OC(=O)NCc2ccccc2)c2ccccc2)c1` (stereo unspecified), the inhibition was found to be 4.2% in [1]; 83.8% in experiment [2]; 98.4% in [5]; 2.4% in experiment [17]; 5.3% in experiment [21]. Besides, the outcome in experiment [3], in [6], in experiment [10], in [11], in experiment [13] and in [14] was inactive. Moreover, the outcome in experiment [15], in experiment [15] (H1N1), in experiment [16], in experiment [19], in experiment [20] and in experiment [22] was inactive. Also, the inhibition result in experiment [4] and in experiment [9] was “inactive” each time. Moreover, the IC50 in [7] stood at 32 µM. The EC50 was determined as 11 µM in experiment [8], 11 µM in experiment [12] and 3 µM in [18].
As to `CC(C(=O)NCC1CCCCC1)c1cccc(C(OC(=O)NCC2CCCCC2)c2ccccc2)c1` (stereo unspecified), the inhibition was 1.7% in [1]; 56.6% in [2]; 1.6% in experiment [4]; 99.5% in experiment [5]; 1.4% in experiment [9]; 5.2% in experiment [17]. Moreover, in [21], the inhibition was 3.1%. The outcome in experiment [3], in [6], in [8], in [10], in experiment [11] and in experiment [12] was inactive. The outcome in [13], in experiment [14], in experiment [15], in experiment [15] (H1N1), in experiment [16] and in experiment [18] was inactive. In addition, the result in experiment [19], in experiment [20] and in experiment [22] was inactive. The same compound showed an IC50 in experiment [7] of 95 µM.
